Assay results from PubChem BioAssay AID688 (PCMD, 2007).
Among all 27,000 compounds or so, about 250 (0.93%) were called active.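 How the source made its calls: active means mutant luminescence inhibited past about 50% while wild type luminescence and mutant growth stay under set limits (limit read from the data); inconclusive means mutant versus wild type luminescence inhibition gap past a set limit; inactive means the rest.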 Many of the other results were omitted from the sample, so actives are more common in it than they were.

Assay: mutant yeast GCN4 reporter luminescence inhibitors – S. cerevisiae, eIF2B-epsilon R284H, Beta-Glo luminescence, primary screen (AID 688)
Details: GCN4-lacZ luminescence; growth inhibition: measured here: mutant yeast growth, toxicity, concentration not given here; inhibition: stronger effect = higher value, screened at 25 µM (by protocol)
Outline: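 material = yeast eIF2B-epsilon R284H mutant carrying GCN4–beta-galactosidase fusion | schedule = 16 h growth with compound at 30 °C, 90 min Beta-Glo step | measured by = luminescence and A595 | compound dosing = one concentration, 25 µM, 0.25% DMSO | read-out basis = % inhibition of reporter signal and growth versus controls | buffer or medium = YPD medium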

| SMILES | growth inhibition [%] | inhibition |
| --- | --- | --- |
| Cc1cc(N2CCN(S(=O)(=O)c3ccc(C)c(C)c3)CC2)c2ccccc2n1 | 3.23 | 10.4% (inactive) |
| Cc1nn(C)cc1CNC(=O)Nc1ccc(Cl)cc1 | -18.2 | -9.58% (inactive) |
| CCCSC1=C(C#N)C(c2ccccc2C)C(C(=O)OC)C(=O)N1 (centres undefined) | 12 | -22.6% (inactive) |
| CCCCNC(=O)CCNC(=O)c1ccc(C(C)(C)C)cc1 | 22.6 | 20.7% (inactive) |
| Cc1cc(Oc2ccccc2)nc(N2CCOCC2)n1 | 5.41 | 12.4% (inactive) |
| COc1ccc(-c2cc(C(=O)NCc3ccco3)no2)cc1OC | 2.7 | 19.9% (inactive) |
| COc1ccccc1N=C1SC(C)CN1C(=O)C1CCC1 (centres undefined) | 4.55 | 26.9% (inactive) |
| COCCOCCn1cnc2ccccc21 | 6.67 | 18.1% (inactive) |
| Cc1ccc(C(=O)Nc2ccccc2C(=O)NC2CCCCC2)cc1S(=O)(=O)N1CCOCC1 | -23.3 | 29% (inactive) |
| O=C1c2ccncc2C(=O)N1C1CCCCC1 | 8.93 | 68.7% (active) |
| CCOC(=O)CN1C(=O)C(=O)c2cc(C)ccc21 | -4.55 | 21.8% (inactive) |
| CC1=C(C(=O)Nc2ccccc2)C(c2ccco2)C(C#N)=C(SCC(N)=O)N1 (centres undefined) | -15 | 11.1% (inactive) |
| Cc1ccc(C2(C(F)(F)F)N=C3Sc4cc(C)cc(C)c4N3C(=O)N2)cc1 (centres undefined) | -4.76 | 31.4% (inactive) |
| COc1ccc(C2CC(=O)C=C(NCC3CCCO3)C2)cc1 (centres undefined) | 10.8 | 17.6% (inactive) |
| COC(=O)C1=C(C(=O)OC)C2(OC1c1ccc(Br)cc1)C(=O)c1ccccc1C2=O (centres undefined) | -26.3 | -2.75% (inactive) |
| COc1ccc(OC)c(-n2nnnc2SCC(=O)Nc2cc(C)ccc2OC)c1 | -24.1 | 30.4% (inactive) |
| O=C(NCC(=O)N(Cc1cccs1)C(C(=O)NC1CCCCC1)c1ccco1)c1cccs1 (centres undefined) | -12.9 | 9.07% (inactive) |

| SMILES | growth inhibition [%] | inhibition |
| --- | --- | --- |
| O=C(c1ccc2c(c1)OCO2)N1CCN(C(=O)c2ccco2)CC1 | 16.7 | 35.7% (inactive) |
| COCc1[nH][nH]c(=O)c1C=Nc1ccc(F)cc1F | 18.9 | 24.1% (inactive) |
| O=c1c2ccccc2oc2nc3n(c(=O)c12)CCCS3 | 4 | 24.9% (inactive) |
| CC(C)(C)NC(=O)Cn1c(SCC(=O)Nc2nccs2)nc2ccccc21 | -29.4 | 0.21% (inactive) |
| Cc1ccc(-c2nnn(CC(=O)N(CCO)C(C(=O)NC(C)(C)C)c3ccncc3)n2)cc1 (centres undefined) | 14.8 | 23.7% (inactive) |
| CC(CO)N1CCS(=O)(=O)CC1 (centres undefined) | 15 | 18.1% (inactive) |
| CCOC(=O)c1cnc(SCC(=O)NCc2ccco2)nc1N | 5.17 | -10.3% (inactive) |
| CN(C(=O)COc1ccccc1)c1nnc(-c2ccncc2)s1 |  | 10.2% (inactive) |
| CCOc1ccccc1NC(=O)C1CCCN(C(=O)Nc2ccccc2)C1 (centres undefined) | -12.5 | 25.3% (inactive) |
| O=C(Cc1ccccc1)Nc1c(C(=O)N2CCCCCC2)cnn1-c1ccccc1 | 8.33 | -14.8% (inactive) |
| CCOCN(C(=O)Cn1c(C(C)O)nc2ccccc21)c1c(C)cccc1CC (centres undefined) | -7.69 | 20.1% (inactive) |
| CCOC(=O)CSc1nncc2ccc(OC)c(OC)c12 |  | 50.1% (active) |
| CC(C)C(=O)Nc1nnc(Sc2ccc(N(C)C)cc2)s1 | -33.3 | -11.6% (inactive) |
| CCCNC(=O)N1CCN(C(=O)NCCC)CC1 | 5.13 | 3.89% (inactive) |
| O=C(Nc1ccc(Br)cc1)c1cccc(NC(=O)C2C3CC4OC(=O)C2C4C3)c1 (centres undefined) | 3.13 | 27.9% (inactive) |
| Cc1ccc(NC(=O)N2CCC(O)(c3cccnc3)CC2)cc1 | 12.8 | 17.2% (inactive) |
